Experimental data: ChEMBL document CHEMBL1139333, “Search for new pharmacophores for antimalarial activity. Part I: synthesis and antimalarial activity of new 2-methyl-6-ureido-4-quinolinamides” (Bioorg Med Chem, 2009)
Converted amounts (≈) assume the structure as drawn.

Legend:
Plasmodium falciparum [1] = test: Antimalarial effect as schizonticidal activity against chloroquine-sensitive Plasmodium falciparum 3D7 after 40 hrs; conditions: 3D7, 40 h
Plasmodium yoelii [2] = test: Antimalarial activity as parasitaemia after 28 days against chloroquine-resistant Plasmodium yoelii N67 infected Swiss mice (Mus musculus) at 50 mg/kg peroral dose over 7 days; type: functional; conditions: route oral
Plasmodium falciparum [3] = test: Antimalarial activity against chloroquine-sensitive Plasmodium falciparum 3D7 infected erythrocytes after 72 hrs by MSF assay; conditions: 3D7, 72 h
Plasmodium yoelii [4] = test: Antimalarial activity as parasitaemia after 28 days against chloroquine-resistant Plasmodium yoelii N67 infected Swiss mice (Mus musculus) at 50 mg/kg peroral dose over 4 days; type: functional; conditions: route oral
Procedure, shortened: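 Swiss mice (25 g, either sex, n=5) infected on day 0 with 1 × 10⁶ P. yoelii N67 chloroquine-resistant parasitized cells. Test compounds were given orally as an aqueous suspension at 50 mg/kg from day 0 to 3; vehicle controls were run alongside. Parasitaemia was counted on tail-vein thin smears on days 4, 7, 14, 21 and 28, or until death.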

[5] = Selectivity index, ratio of CC50 for african green monkey (Cercopithecus aethiops) Vero cells to IC50 for Plasmodium falciparum 3D7; type: functional

Compound | MIC (Plasmodium falciparum [1]) [µg/mL] | Activity (Plasmodium yoelii [2]) [%] | IC50 (Plasmodium falciparum [3]) [µg/mL] | Activity (Plasmodium yoelii [4]) [%] | Selectivity Index [5]
CCN(CC)CCCC(C)Nc1ccnc2cc(Cl)ccc12 (configuration not stated) [CHLOROQUINE] | 0.015 (≈ 0.0469 µM) |  |  |  | 
Cc1cc(NC(=O)c2ccccc2Cl)c2cc(NC(=O)Nc3ccc(C)c(Cl)c3)ccc2n1 | 1 (≈ 2.09 µM) | 5.08 | 0.0445 (≈ 0.0928 µM) | 2.15 | 205.1
Cc1cc(NC(=O)c2ccccc2)c2cc(NC(=O)Nc3cccc(F)c3)ccc2n1 | 10 (≈ 24.1 µM) |  |  |  | 
Cc1cc(NC(=O)c2ccccc2)c2cc(NC(=O)Nc3ccc(C)c(Cl)c3)ccc2n1 | 2 (≈ 4.5 µM) |  |  |  | 
Cc1cc(NC(=O)c2ccccc2)c2cc(NC(=O)Nc3ccc(F)c(Cl)c3)ccc2n1 | 10 (≈ 22.3 µM) |  |  |  | 
CC(=O)Nc1cc(C)nc2ccc(NC(=O)Nc3ccc(C(C)=O)cc3)cc12 | 10 (≈ 26.6 µM) |  |  |  | 
Cc1cc(NC(=O)c2cccc(Cl)c2)c2cc(NC(=O)Nc3cccc(C#N)c3)ccc2n1 | 1 (≈ 2.19 µM) |  |  |  | 
Cc1cc(NC(=O)CN2CCN(C)CC2)c2cc(NC(=O)Nc3cccc(Cl)c3C)ccc2n1 | > 10 |  |  |  | 
Cc1cc(NC(=O)c2ccco2)c2cc(NC(=O)Nc3ccc(Cl)c(C(F)(F)F)c3)ccc2n1 |  |  | 0.0099 (≈ 0.0203 µM) |  | 713.3
Cc1cc(NC(=O)c2ccco2)c2cc(NC(=O)Nc3ccc(Br)cc3)ccc2n1 | 1 (≈ 2.15 µM) |  | 0.0571 (≈ 0.123 µM) |  | 1547
Cc1cc(NC(=O)CN2CCCCC2)c2cc(NC(=O)Nc3ccc(Cl)cc3)ccc2n1 | 0.5 (≈ 1.11 µM) |  | 0.023 (≈ 0.0509 µM) |  | 64.9
Cc1cc(NC(=O)c2ccccc2Cl)c2cc(NC(=O)Nc3cccc(C(F)(F)F)c3)ccc2n1 | 2 (≈ 4.01 µM) |  |  |  | 
Cc1cc(NC(=O)c2cccc(Cl)c2)c2cc(NC(=O)Nc3ccc(Cl)c(C(F)(F)F)c3)ccc2n1 | > 10 |  |  |  | 
Cc1cc(NC(=O)c2ccccc2)c2cc(NC(=O)Nc3ccc(Br)cc3)ccc2n1 | 10 (≈ 21 µM) |  |  |  | 
Cc1cc(NC(=O)c2ccccc2)c2cc(NC(=O)Nc3ccc(Cl)cc3)ccc2n1 | > 50 |  |  |  | 
Cc1cc(NC(=O)c2ccccc2Cl)c2cc(NC(=O)Nc3ccc(Cl)c(Cl)c3)ccc2n1 | 1 (≈ 2 µM) |  | 0.194 (≈ 0.389 µM) |  | 16.8
Cc1cc(NC(=O)c2cccc(Cl)c2)c2cc(NC(=O)Nc3ccc(C)c(Cl)c3)ccc2n1 | 10 (≈ 20.9 µM) |  |  |  | 
Cc1cc(NC(=O)c2cccc(Cl)c2)c2cc(NC(=O)Nc3cc(Cl)cc(Cl)c3)ccc2n1 | 2 (≈ 4 µM) |  | 0.218 (≈ 0.436 µM) |  | 187.7
Cc1cc(NC(=O)CN2CCN(C)CC2)c2cc(NC(=O)Nc3ccc(Cl)cc3)ccc2n1 | 0.5 (≈ 1.07 µM) |  | 0.005 (≈ 0.0107 µM) |  | 
Cc1cc(NC(=O)c2ccccc2Cl)c2cc(NC(=O)Nc3cccc(Cl)c3)ccc2n1 | 0.5 (≈ 1.07 µM) | 9.77 | 0.22 (≈ 0.472 µM) | 4.23 | 32.1
Cc1cc(NC(=O)c2cccc(Cl)c2)c2cc(NC(=O)Nc3cccc(Cl)c3)ccc2n1 | 50 (≈ 107 µM) |  |  |  | 
Cc1cc(NC(=O)c2cccc(Cl)c2)c2cc(NC(=O)Nc3ccc(F)cc3)ccc2n1 | 10 (≈ 22.3 µM) |  |  |  | 
Cc1cc(NC(=O)c2ccco2)c2cc(NC(=O)Nc3ccc(C)c(Cl)c3)ccc2n1 | 0.5 (≈ 1.15 µM) | 21.1 | 0.135 (≈ 0.31 µM) | 0.61 | 524.7

Compound | MIC (Plasmodium falciparum [1]) [µg/mL] | Activity (Plasmodium yoelii [2]) [%] | IC50 (Plasmodium falciparum [3]) [µg/mL] | Activity (Plasmodium yoelii [4]) [%] | Selectivity Index [5]
Cc1cc(NC(=O)CN2CCCCC2)c2cc(NC(=O)Nc3cc(Cl)cc(Cl)c3)ccc2n1 | 0.5 (≈ 1.03 µM) |  | 0.0288 (≈ 0.0592 µM) |  | 396.9
Cc1cc(NC(=O)c2ccccc2Cl)c2cc(NC(=O)Nc3ccc(Cl)c(C(F)(F)F)c3)ccc2n1 |  |  | 0.0356 (≈ 0.0667 µM) |  | 270.9
Cc1cc(NC(=O)c2ccccc2Cl)c2cc(NC(=O)Nc3cc(Cl)cc(Cl)c3)ccc2n1 |  |  | 0.0217 (≈ 0.0434 µM) |  | 505
Cc1cc(NC(=O)c2ccccc2)c2cc(NC(=O)Nc3cccc(Cl)c3)ccc2n1 | 50 (≈ 116 µM) |  |  |  | 
CC(=O)c1cccc(NC(=O)Nc2ccc3nc(C)cc(NC(=O)CN4CCN(C)CC4)c3c2)c1 | 0.5 (≈ 1.05 µM) |  | 0.146 (≈ 0.308 µM) |  | 524.5
Cc1cc(NC(=O)CN2CCCCC2)c2cc(NC(=O)Nc3ccc(Cl)c(Cl)c3)ccc2n1 | 0.25 (≈ 0.514 µM) |  | 0.0758 (≈ 0.156 µM) |  | 524.2
CC(=O)c1cccc(NC(=O)Nc2ccc3nc(C)cc(NC(=O)c4ccccc4Cl)c3c2)c1 | 2 (≈ 4.23 µM) |  |  |  | 
Cc1cc(NC(=O)c2cccc(Cl)c2)c2cc(NC(=O)Nc3cccc(C(F)(F)F)c3)ccc2n1 |  |  | 0.0099 (≈ 0.0198 µM) |  | 6014.2
Cc1cc(NC(=O)c2ccccc2Cl)c2cc(NC(=O)Nc3ccc(Br)cc3)ccc2n1 | 2 (≈ 3.92 µM) | 8.8 |  | 1.9 | 
Cc1cc(NC(=O)CN2CCN(C)CC2)c2cc(NC(=O)Nc3ccc(F)cc3)ccc2n1 | 2 (≈ 4.44 µM) |  |  |  | 
Cc1cc(NC(=O)c2ccccc2)c2cc(NC(=O)Nc3cccc(Cl)c3C)ccc2n1 | 50 (≈ 112 µM) |  |  |  | 
Cc1cc(NC(=O)c2cccc(Cl)c2)c2cc(NC(=O)Nc3ccc(Br)cc3)ccc2n1 | 2 (≈ 3.92 µM) |  |  |  | 
CCN1CCN(CC(=O)Nc2cc(C)nc3ccc(NC(=O)Nc4ccc(C)c(Cl)c4)cc23)CC1 | 0.5 (≈ 1.01 µM) |  | 0.0035 (≈ 0.00707 µM) |  | 
CC(=O)c1ccc(NC(=O)Nc2ccc3nc(C)cc(NC(=O)c4ccccc4)c3c2)cc1 | 50 (≈ 114 µM) |  |  |  | 
Cc1cc(NC(=O)c2ccco2)c2cc(NC(=O)Nc3cc(Cl)cc(Cl)c3)ccc2n1 | 2 (≈ 4.39 µM) |  |  |  | 
Cc1cc(NC(=O)c2ccccc2Cl)c2cc(NC(=O)Nc3cccc(C#N)c3)ccc2n1 | 1 (≈ 2.19 µM) | 12.11 | 0.0284 (≈ 0.0623 µM) | 6.05 | 2401.9
CC(=O)Nc1cc(C)nc2ccc(NC(=O)Nc3ccc(C)c(Cl)c3)cc12 | 50 (≈ 131 µM) |  |  |  | 
Cc1cc(NC(=O)c2cccc(Cl)c2)c2cc(NC(=O)Nc3cccc(Cl)c3C)ccc2n1 | 1 (≈ 2.09 µM) |  | 0.034 (≈ 0.0709 µM) |  | 184.5
Cc1cc(NC(=O)c2ccccc2)c2cc(NC(=O)Nc3ccc(Cl)c(C(F)(F)F)c3)ccc2n1 | 1 (≈ 2 µM) |  | 0.0194 (≈ 0.0389 µM) |  | 
Cc1cc(NC(=O)c2ccccc2)c2cc(NC(=O)Nc3ccc(Cl)c(Cl)c3)ccc2n1 | 1 (≈ 2.15 µM) |  | 0.0109 (≈ 0.0234 µM) |  | 
Cc1cc(NC(=O)c2ccccc2Cl)c2cc(NC(=O)Nc3ccc(F)c(Cl)c3)ccc2n1 | 10 (≈ 20.7 µM) |  |  |  | 
Cc1cc(NC(=O)c2ccco2)c2cc(NC(=O)Nc3ccc(Cl)cc3)ccc2n1 | 0.5 (≈ 1.19 µM) | 13.2 | 0.0139 (≈ 0.033 µM) | 2.95 | 3909.5
CC(=O)c1ccc(NC(=O)Nc2ccc3nc(C)cc(NC(=O)c4ccco4)c3c2)cc1 | 10 (≈ 23.3 µM) |  |  |  | 

Compound | MIC (Plasmodium falciparum [1]) [µg/mL] | Activity (Plasmodium yoelii [2]) [%] | IC50 (Plasmodium falciparum [3]) [µg/mL] | Activity (Plasmodium yoelii [4]) [%] | Selectivity Index [5]
Cc1cc(NC(=O)CN2CCN(C)CC2)c2cc(NC(=O)Nc3cccc(C#N)c3)ccc2n1 | 2 (≈ 4.37 µM) |  |  |  | 
Cc1cc(NC(=O)CN2CCN(C)CC2)c2cc(NC(=O)Nc3cccc(C(F)(F)F)c3)ccc2n1 | 0.25 (≈ 0.499 µM) | 21.9 | 0.0008 (≈ 0.0016 µM) | 2.5 | 2594.9
CC(=O)c1ccc(NC(=O)Nc2ccc3nc(C)cc(NC(=O)CN4CCN(C)CC4)c3c2)cc1 | 1 (≈ 2.11 µM) |  | 0.014 (≈ 0.0295 µM) |  | 
Cc1cc(NC(=O)c2ccccc2)c2cc(NC(=O)Nc3ccc(F)cc3)ccc2n1 | 10 (≈ 24.1 µM) |  |  |  | 
CC(=O)c1ccc(NC(=O)Nc2ccc3nc(C)cc(NC(=O)c4ccccc4Cl)c3c2)cc1 | 2 (≈ 4.23 µM) | 5.98 |  | 3.03 | 
Cc1cc(NC(=O)CN2CCN(C)CC2)c2cc(NC(=O)Nc3cccc(F)c3)ccc2n1 | 10 (≈ 22.2 µM) |  |  |  | 
CCN1CCN(CC(=O)Nc2cc(C)nc3ccc(NC(=O)Nc4cccc(C(F)(F)F)c4)cc23)CC1 | 0.5 (≈ 0.972 µM) |  | 0.028 (≈ 0.0544 µM) |  | 
CC(=O)c1cccc(NC(=O)Nc2ccc3nc(C)cc(NC(=O)c4cccc(Cl)c4)c3c2)c1 | 10 (≈ 21.1 µM) |  |  |  | 
Cc1cc(NC(=O)c2ccccc2Cl)c2cc(NC(=O)Nc3cccc(F)c3)ccc2n1 | 2 (≈ 4.46 µM) |  |  |  | 
Cc1cc(NC(=O)c2ccccc2)c2cc(NC(=O)Nc3cccc(C(F)(F)F)c3)ccc2n1 | 10 (≈ 21.5 µM) |  |  |  | 
Cc1cc(NC(=O)c2cccc(Cl)c2)c2cc(NC(=O)Nc3ccc(Cl)c(Cl)c3)ccc2n1 | 10 (≈ 20 µM) |  |  |  | 
Cc1cc(NC(=O)CN2CCCCC2)c2cc(NC(=O)Nc3cccc(C(F)(F)F)c3)ccc2n1 | 0.25 (≈ 0.515 µM) |  | 0.0335 (≈ 0.069 µM) |  | 214.3
Cc1cc(NC(=O)c2ccccc2Cl)c2cc(NC(=O)Nc3ccc(F)cc3)ccc2n1 | 50 (≈ 111 µM) |  |  |  | 
Cc1cc(NC(=O)c2ccccc2)c2cc(NC(=O)Nc3cccc(C#N)c3)ccc2n1 | 10 (≈ 23.7 µM) |  |  |  | 
CC(=O)Nc1cc(C)nc2ccc(NC(=O)Nc3cc(Cl)cc(Cl)c3)cc12 | 2 (≈ 4.96 µM) |  |  |  | 
Cc1cc(NC(=O)c2ccccc2Cl)c2cc(NC(=O)Nc3ccc(Cl)cc3)ccc2n1 | 2 (≈ 4.3 µM) |  |  |  | 
CC(=O)Nc1cc(C)nc2ccc(NC(=O)Nc3ccc(Cl)cc3)cc12 | 10 (≈ 27.1 µM) |  |  |  | 
Cc1cc(NC(=O)c2ccccc2Cl)c2cc(NC(=O)Nc3cccc(Cl)c3C)ccc2n1 | 10 (≈ 20.9 µM) |  |  |  | 
Cc1cc(NC(=O)c2cccc(Cl)c2)c2cc(NC(=O)Nc3cccc(F)c3)ccc2n1 | > 50 |  |  |  | 
Cc1cc(NC(=O)c2cccc(Cl)c2)c2cc(NC(=O)Nc3ccc(F)c(Cl)c3)ccc2n1 |  | 15.5 | 0.0682 (≈ 0.141 µM) | 3.76 | 125.6
CC(=O)c1cccc(NC(=O)Nc2ccc3nc(C)cc(NC(=O)c4ccccc4)c3c2)c1 | 10 (≈ 22.8 µM) |  |  |  | 
CC(=O)c1cccc(NC(=O)Nc2ccc3nc(C)cc(NC(=O)CN4CCCCC4)c3c2)c1 |  |  |  |  | 214.4
